# Test results as given in ChEMBL document CHEMBL1125170, “A novel series of selective leukotriene antagonists: exploration and optimization of the acidic region in 1,6-disubstituted indoles and indazoles” (1990).
# “And” between values parts separate entries of the source, which are not always exact repeats. Equal values may be shown once.
# Experiments:
# Cavia porcellus [1] = species: Cavia porcellus; test: Dissociation constant KB = [antagonist]/(dose ratio -1). KB determined in guinea pig tracheal spirals with LTE4 as agonist.; assay type: functional, Trachea
# How it was run: (§1)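 Isolated guinea pig tracheal strips in Krebs' buffer with indomethacin (5 μM), 37 °C, 95% O2/5% CO2, resting tension 2 g. Carbachol (30 μM) sets the maximum. Antagonist incubated 30 min, then cumulative LTE4 concentration–response curves in log increments, one curve per tissue. EC50 by linear regression, paired vehicle controls. KB = [antagonist]/(DR − 1) (Furchgott).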
# Cavia porcellus [2] = species: Cavia porcellus; test: In vitro antagonism of 8 nM of peptidoleukotriene (LTE4) induced contraction of guinea pig tracheal spirals at 10 X E-7M concentration; assay type: functional, Trachea
# How it was run: (§2)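 Guinea pig tracheal spirals held at 37 °C in modified Krebs' (mM: NaCl 119, KCl 4.6, CaCl2 1.8, MgCl2 0.5, NaHCO3 24.9, NaH2PO4 1.0, glucose 11.1) plus indomethacin 5 μM, resting tension 2 g, isometric recording. After reproducible 8 nM LTE4 responses, compound added for 10 min, then rechallenged. % inhibition is adjusted for the paired vehicle tissue. At least four spirals, paired t test.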
# Cavia porcellus [3] = species: Cavia porcellus; test: In vitro antagonism of 8 nM of peptidoleukotriene (LTE4) induced contraction of guinea pig tracheal spirals at 100 X E-7M concentration; assay type: functional, Trachea; how it was run: as §2
# Cavia porcellus [4] = species: Cavia porcellus; test: In vitro antagonism of 8 nM of peptidoleukotriene (LTE4) induced contraction of guinea pig tracheal spirals at 33 X E-7M concentration; assay type: functional, Trachea; how it was run: as §2
# Cavia porcellus [5] = species: Cavia porcellus; test: In vitro antagonism of 8 nM of peptidoleukotriene (LTE4) induced contraction of guinea pig tracheal spirals at 0.1 X E-7M concentration; assay type: functional, Trachea; how it was run: as §2
# Cavia porcellus [6] = species: Cavia porcellus; test: In vitro antagonism of 8 nM of peptidoleukotriene (LTE4) induced contraction of guinea pig tracheal spirals at 1 X E-7M concentration; assay type: functional, Trachea; how it was run: as §2
# Cavia porcellus [7] = species: Cavia porcellus; test: In vitro antagonism of 8 nM of peptidoleukotriene (LTE4) induced contraction of guinea pig tracheal spirals at 0.033 X E-7M concentration; assay type: functional, Trachea; how it was run: as §2
# [8] = target: T1, Cysteinyl leukotriene receptor 1 (Cavia porcellus) (UniProt Q2NNR5); test: Dissociation constant KB = [antagonist]/(dose ratio -1).KB determined in guinea pig tracheal spirals with LTE4 as agonist; assay type: functional, tissue-based; conditions: Trachea; how it was run: as §1
# T1 sequence (whole entry): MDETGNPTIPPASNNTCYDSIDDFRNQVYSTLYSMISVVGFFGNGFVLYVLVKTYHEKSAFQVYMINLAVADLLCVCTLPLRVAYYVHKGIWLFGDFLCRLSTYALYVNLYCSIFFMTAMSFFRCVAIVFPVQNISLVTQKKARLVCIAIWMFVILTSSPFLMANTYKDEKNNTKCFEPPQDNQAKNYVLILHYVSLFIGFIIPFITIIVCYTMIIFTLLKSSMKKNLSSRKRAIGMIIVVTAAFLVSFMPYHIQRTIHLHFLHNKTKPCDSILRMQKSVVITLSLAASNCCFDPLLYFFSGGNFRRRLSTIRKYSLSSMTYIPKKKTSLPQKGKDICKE
# Cavia porcellus [9] = species: Cavia porcellus; test: In vitro antagonism of 8 nM of peptidoleukotriene (LTE4) induced contraction of guinea pig tracheal spirals at 3.3 X E-7M concentration; assay type: functional, Trachea; how it was run: as §2
# Cavia porcellus [10] = species: Cavia porcellus; test: In vitro antagonism of 8 nM of peptidoleukotriene (LTE4) induced contraction of guinea pig tracheal spirals at 0.01 X E-7M concentration; assay type: functional, Trachea; how it was run: as §2
smiles,measurement,setting,value
CCCCOC(=O)Nc1ccc2ccn(Cc3ccc(-c4nn[nH]n4)cc3OC)c2c1,pKB,Cavia porcellus [1],7.2
same,Antagonism,Cavia porcellus [2],68%
CCCCC(CC)C(=O)Nc1ccc2ccn(Cc3ccc(C(=O)O)cc3OCCCC#N)c2c1 (stereo unspecified),Antagonism,Cavia porcellus [3],84%
same,Antagonism,Cavia porcellus [4],33%
COc1cc(-c2nn[nH]n2)ccc1Cn1ccc2ccc(NC(=O)OC3CCCC3)cc21,pKB,Cavia porcellus [1],7.6
same,Antagonism,Cavia porcellus [2],62%
CCC(C(=O)Nc1ccc2ccn(Cc3ccc(C(=O)NS(=O)(=O)c4ccccc4)cc3OC)c2c1)c1ccccc1 (stereo unspecified),Antagonism,Cavia porcellus [5],33%
COc1cc(C(=O)O)ccc1Cn1ccc2ccc(NC(=O)CC3CCCC3)cc21,Antagonism,Cavia porcellus [6],34%
COc1cc(C(=O)N(C)S(=O)(=O)c2ccccc2)ccc1Cn1ccc2ccc(NC(=O)CC3CCCC3)cc21,Antagonism,Cavia porcellus [6],42%
CCCCC(CC)C(=O)Nc1ccc2ccn(Cc3ccc(C(=O)O)cc3F)c2c1 (stereo unspecified),Antagonism,Cavia porcellus [3],86%
CCCCCC(=O)Nc1ccc2ccn(Cc3ccc(-c4nn[nH]n4)cc3OC)c2c1,Antagonism,Cavia porcellus [4],86%
same,Antagonism,Cavia porcellus [2],32%
CCCCC(CC)C(=O)Nc1ccc2ccn(Cc3ccc(C(=O)Nc4ccccc4C(=O)O)cc3OC)c2c1 (stereo unspecified),Antagonism,Cavia porcellus [3],34%
CCCCC(CC)C(=O)Nc1ccc2ccn(Cc3ccc(C(=O)NS(=O)(=O)c4ccc([N+](=O)[O-])cc4)cc3OC)c2c1 (stereo unspecified),pKB,Cavia porcellus [1],7.7
CCCCC(CC)C(=O)Nc1ccc2ccn(Cc3ccc(C(=O)C(C#N)S(=O)(=O)c4ccccc4)cc3OC)c2c1 (stereo unspecified),Antagonism,Cavia porcellus [6],73%
same,pKB,Cavia porcellus [1],8.1
CCCCC(CC)C(=O)Nc1ccc2ccn(Cc3ccc(C(=O)N[S+]([O-])c4ccccc4)cc3OC)c2c1 (stereo unspecified),Antagonism,Cavia porcellus [4],34%
CCCCC(CC)C(=O)Nc1ccc2ccn(Cc3ccc(C(=O)C(C(=O)OC)S(=O)(=O)c4ccccc4)cc3OC)c2c1 (stereo unspecified),Antagonism,Cavia porcellus [6],100%
same,pKB,Cavia porcellus [1],8.5
same,Antagonism,Cavia porcellus [5],65%
CCCCC(CC)C(=O)Nc1ccc2ccn(Cc3ccc(C(=O)NS(=O)(=O)c4ccccc4C)cc3OC)c2c1 (stereo unspecified),pKB,Cavia porcellus [1],8.9
CCCCC(CC)C(=O)Nc1ccc2ccn(Cc3ccc(C(=O)O)cc3)c2c1 (stereo unspecified),Antagonism,Cavia porcellus [3],44%
COc1cc(C(=O)NS(=O)(=O)c2ccccc2N)ccc1Cn1ccc2ccc(NC(=O)CC3CCCC3)cc21,pKB,Cavia porcellus [1],9.9
CCCCC(CC)C(=O)Nc1ccc2ccn(Cc3ccc(C(=O)NS(=O)(=O)c4ccc(OC)cc4)cc3OC)c2c1 (stereo unspecified),pKB,Cavia porcellus [1],7.4
CCCCC(CC)C(=O)Nc1ccc2ccn(Cc3ccc(C(=O)O)cc3OCCCc3nnn[nH]3)c2c1 (stereo unspecified),Antagonism,Cavia porcellus [2],32%
CCCCC(CC)C(=O)Nc1ccc2ccn(Cc3ccc(C(=O)NO)cc3OC)c2c1 (stereo unspecified),Antagonism,Cavia porcellus [3],38%
COc1cc(C(=O)NS(=O)(=O)c2c(C)cccc2Cl)ccc1Cn1ccc2ccc(NC(=O)CC3CCCC3)cc21,pKB,Cavia porcellus [1],8.8
CCCCC(CC)C(=O)Nc1ccc2ccn(Cc3ccc(C(=O)NS(=O)(=O)C(C)C)cc3OC)c2c1 (stereo unspecified),Antagonism,Cavia porcellus [2],47%
COc1cc(C(=O)NS(=O)(=O)c2ccccc2C)ccc1Cn1ncc2ccc(NC(=O)CC3CCCC3)cc21,pKB,Cavia porcellus [1],10.9
CCCCC(CC)C(=O)Nc1ccc2ccn(Cc3ccc(/C=C/C(=O)O)cc3OC)c2c1 (stereo unspecified),Antagonism,Cavia porcellus [3],31%
CCCCC(CC)C(=O)Nc1ccc2cnn(Cc3ccc(-c4nn[nH]n4)cc3OC)c2c1 (stereo unspecified),pKB,Cavia porcellus [1],7.1
same,Antagonism,Cavia porcellus [2],100%
CCCCC(CC)C(=O)Nc1ccc2ccn(Cc3ccc(C(=O)O)cc3C)c2c1 (stereo unspecified),Antagonism,Cavia porcellus [3],91%
same,Antagonism,Cavia porcellus [4],21%
CCCCC(CC)C(=O)Nc1ccc2ccn(Cc3ccc(C(=O)Nc4nn[nH]n4)cc3OC)c2c1 (stereo unspecified),Antagonism,Cavia porcellus [3],62%
same,Antagonism,Cavia porcellus [2],20%
CCCCC(CC)C(=O)Nc1ccc2ccn(Cc3ccc(C(=O)NS(=O)(=O)c4ccc(F)cc4)cc3OC)c2c1 (stereo unspecified),pKB,Cavia porcellus [1],7.7
CCCCC(CC)C(=O)Nc1ccc2ccn(Cc3cccc(C(=O)O)c3)c2c1 (stereo unspecified),Antagonism,Cavia porcellus [3],31%
CCCCC(CC)C(=O)Nc1ccc2ccn(Cc3ccc(OC)c(C(=O)O)c3)c2c1 (stereo unspecified),Antagonism,Cavia porcellus [3],28%
CCC(C(=O)Nc1ccc2cnn(Cc3ccc(C(=O)NS(=O)(=O)c4ccccc4)cc3OC)c2c1)c1ccccc1 (stereo unspecified),Antagonism,Cavia porcellus [7],43%
CCCCOc1cc(C(=O)O)ccc1Cn1ccc2ccc(NC(=O)C(CC)CCCC)cc21 (stereo unspecified),Antagonism,Cavia porcellus [3],83%
same,Antagonism,Cavia porcellus [4],44%
COc1cc(-c2nn[nH]n2)ccc1Cn1ncc2ccc(NC(=O)OC3CCCC3)cc21,Antagonism,Cavia porcellus [6],58%
same,pKB,Cavia porcellus [1],7.7
same,Antagonism,Cavia porcellus [2],100%
CCCCC(CC)C(=O)Nc1ccc2ccn(Cc3ccc(-c4nn[nH]n4)cc3OC)c2c1 (stereo unspecified),pKB,[8],6.6
same,Antagonism,Cavia porcellus [9],31%
same,Antagonism,Cavia porcellus [2],50%
CCCCC(CC)C(=O)Nc1ccc2ccn(Cc3ccc(C(=O)NCC(=O)O)cc3OC)c2c1 (stereo unspecified),Antagonism,Cavia porcellus [3],43%
COc1cc(C(=O)NS(=O)(=O)c2cc(C)ccc2C)ccc1Cn1ccc2ccc(NC(=O)CC3CCCC3)cc21,pKB,Cavia porcellus [1],8.4
CCCCC(CC)C(=O)Nc1ccc2ccn(Cc3ccc(C(=O)NS(=O)(=O)c4ccc(C)cc4)cc3OC)c2c1 (stereo unspecified),pKB,Cavia porcellus [1],8.4
CCCCC(CC)C(=O)Nc1ccc2ccn(Cc3ccc(C(=O)O)cc3OC)c2c1 (stereo unspecified),Antagonism,Cavia porcellus [4],100%
same,pKB,[8],6.6
same,Antagonism,Cavia porcellus [2],59%
CCCCC(CC)C(=O)Nc1ccc2ccn(Cc3ccc(C(=O)CS(=O)(=O)c4ccccc4)cc3OC)c2c1 (stereo unspecified),Antagonism,Cavia porcellus [2],59%
CCCCC(CC)C(=O)Nc1ccc2ccn(Cc3ccc(S(=O)(=O)NC(=O)c4ccccc4)cc3)c2c1 (stereo unspecified),Antagonism,Cavia porcellus [3],37%
COc1cc(C(=O)NS(=O)(=O)c2ccccc2Cl)ccc1Cn1ccc2ccc(NC(=O)CC3CCCC3)cc21,pKB,Cavia porcellus [1],9.8
COc1cc(-c2nn[nH]n2)ccc1Cn1ccc2ccc(NC(=O)CC3CCCC3)cc21,Antagonism,Cavia porcellus [6],42%
same,Antagonism,Cavia porcellus [9],79%
same,Antagonism,Cavia porcellus [2],100%
CCCCC(CC)C(=O)Nc1ccc2ccn(Cc3ccc(C(=O)NS(=O)(=O)c4ccccc4)cc3)c2c1 (stereo unspecified),Antagonism,Cavia porcellus [6],42%
same,pKB,Cavia porcellus [1],6.8
CCCCC(CC)C(=O)Nc1ccc2ccn(Cc3ccc(C(=O)NS(C)(=O)=O)cc3OC)c2c1 (stereo unspecified),Antagonism,Cavia porcellus [2],100% and 60%
CCCCC(CC)C(=O)Nc1ccc2ccn(Cc3ccc(C(=O)NS(=O)(=O)c4ccccc4)c(OC)c3)c2c1 (stereo unspecified),Antagonism,Cavia porcellus [6],52%
CCCCC(CC)C(=O)Nc1ccc2ccn(Cc3ccc(C(=O)NS(=O)(=O)Cc4ccccc4)cc3OC)c2c1 (stereo unspecified),Antagonism,Cavia porcellus [3],89%
CCCCC(CC)C(=O)Nc1ccc2ccn(Cc3ccc(C(=O)O)c(OC)c3)c2c1 (stereo unspecified),Antagonism,Cavia porcellus [2],15%
COC(=O)C(C(=O)c1ccc(Cn2ccc3ccc(NC(=O)CC4CCCC4)cc32)c(OC)c1)S(=O)(=O)c1ccccc1 (stereo unspecified),Antagonism,Cavia porcellus [10],63%
same,pKB,Cavia porcellus [1],10.1
same,Antagonism,Cavia porcellus [7],94%
COc1ccc(OC)c(S(=O)(=O)NC(=O)c2ccc(Cn3ccc4ccc(NC(=O)CC5CCCC5)cc43)c(OC)c2)c1,pKB,Cavia porcellus [1],9.1
CCCCC(CC)C(=O)Nc1ccc2ccn(Cc3ccc(S(=O)(=O)O)cc3)c2c1 (stereo unspecified),Antagonism,Cavia porcellus [3],48%
COc1cc(C(=O)NS(=O)(=O)c2cccs2)ccc1Cn1ccc2ccc(NC(=O)CC3CCCC3)cc21,pKB,Cavia porcellus [1],9.6
COc1cc(C(=O)NS(=O)(=O)c2ccccc2C)ccc1Cn1ncc2ccc(NC(=O)OC3CCCC3)cc21,pKB,Cavia porcellus [1],10.2
CCCCC(CC)C(=O)Nc1ccc2ccn(Cc3ccc(C(=O)O)c(Br)c3)c2c1 (stereo unspecified),Antagonism,Cavia porcellus [4],33%
CCCCC(CC)C(=O)Nc1ccc2ccn(Cc3c(OC)cc(C(=O)O)cc3OC)c2c1 (stereo unspecified),Antagonism,Cavia porcellus [2],63%
CCCCC(CC)C(=O)Nc1ccc2ccn(Cc3ccc(C(=O)NS(=O)(=O)c4ccccc4)cc3OC)c2c1 (stereo unspecified),Antagonism,Cavia porcellus [6],100%
same,pKB,Cavia porcellus [1],8.6
same,Antagonism,Cavia porcellus [5],27%
COc1cc(C(=O)NS(=O)(=O)c2ccccn2)ccc1Cn1ccc2ccc(NC(=O)CC3CCCC3)cc21,pKB,Cavia porcellus [1],8.9
COc1cc(C(=O)NS(=O)(=O)c2ccc3ccccc3c2)ccc1Cn1ccc2ccc(NC(=O)CC3CCCC3)cc21,pKB,Cavia porcellus [1],8.3
CCCCC(CC)C(=O)Nc1ccc2ccn(Cc3ccc(C(=O)NS(=O)(=O)c4ccc(Cl)cc4)cc3OC)c2c1 (stereo unspecified),pKB,Cavia porcellus [1],7.8
COC(=O)C(C(=O)c1ccc(Cn2ncc3ccc(NC(=O)OC4CCCC4)cc32)c(OC)c1)S(=O)(=O)c1ccccc1 (stereo unspecified),Antagonism,Cavia porcellus [10],53%
same,pKB,Cavia porcellus [1],9.9
same,Antagonism,Cavia porcellus [7],78%
CCCCC(CC)C(=O)Nc1ccc2ccn(Cc3c(OC)cc(C(=O)NS(=O)(=O)c4ccccc4)cc3OC)c2c1 (stereo unspecified),Antagonism,Cavia porcellus [6],72%
same,pKB,Cavia porcellus [1],8
CCCCC(CC)C(=O)Nc1ccc2ccn(Cc3cccc(C(=O)O)c3OC)c2c1 (stereo unspecified),Antagonism,Cavia porcellus [3],38%
COc1cc(C(=O)NS(=O)(=O)c2ccccc2OC)ccc1Cn1ccc2ccc(NC(=O)CC3CCCC3)cc21,pKB,Cavia porcellus [1],9.7
CCCCC(CC)C(=O)Nc1ccc2ccn(Cc3ccc(C(=O)O)cc3Cl)c2c1 (stereo unspecified),Antagonism,Cavia porcellus [3],44%
CCCCOC(=O)Nc1ccc2cnn(Cc3ccc(-c4nn[nH]n4)cc3OC)c2c1,Antagonism,Cavia porcellus [9],55%
same,pKB,Cavia porcellus [1],7.1
